Sampled rows, rich in hits. Any-hit rate of the full collection: about 3.1%.
OX1R antag-1: blocks the human orexin 1 receptor; O43613; CHO/OX1R cells, Fluo-8 calcium fluorescence, orexin A; inhibition, % at 5 µM; hit rate 0.43% among 330,000; AID 434989;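 active = inhibition above its plate's threshold, mean inhibition of all tested compounds on the plate plus 3 SD, cut at about 37% in these data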;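 also: 0% = orexin A challenge wells and 100% = SB-334867-A antagonist wells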
OX1R antag-2: OX1R (human) antagonism | O43613 | OX1R-expressing cells, FRET antagonist read-out | inhibition, % at 6.6 µM | hit rate 1.8% among 330,000 | AID 485270; in the data active = inhibition mostly above about 38%, no sharp cut-off; inactive = mostly below about 40%;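 also: 0% = agonist challenge alone and 100% = reference antagonist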
GalR3 antagonist: antagonists of human GalR3. O60755. HEK293 GalR3-CNG cAMP membrane potential fluorescence; galR3 body fused to GalR1 C-terminus. inhibition, % at 3 µM. hit rate 0.44% among 360,000;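 active = inhibition above the screen-wide average plus 3 SD, cut at about 13% in these data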;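 also: forskolin and galanin both at EC90 stimulate the cells; cAMP rise reported by CNG channel membrane potential dye signal; 0% = forskolin plus galanin with DMSO and 100% = forskolin alone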
Target sequence (O60755 1-299 limits assumed): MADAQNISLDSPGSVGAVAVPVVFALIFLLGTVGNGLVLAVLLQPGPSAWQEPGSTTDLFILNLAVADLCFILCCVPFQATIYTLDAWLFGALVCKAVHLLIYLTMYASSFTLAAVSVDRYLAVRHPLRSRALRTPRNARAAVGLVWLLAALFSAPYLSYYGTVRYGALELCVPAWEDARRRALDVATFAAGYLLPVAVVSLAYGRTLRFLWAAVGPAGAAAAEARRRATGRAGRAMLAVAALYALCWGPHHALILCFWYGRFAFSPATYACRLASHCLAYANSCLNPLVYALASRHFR
GPR7 antag: human neuropeptides B/W receptor 1 antagonism; P48145; GPR7-expressing cells, fluorescence antagonist assay; inhibition, % at 4.4 µM; hit rate 1.1% among 290,000; in the data active = inhibition above about 16%, passing the limit was not always enough;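 also: cells stimulated with the agonist NPW; 0% = agonist with vehicle and 100% = vehicle without agonist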
Target sequence (P48145 whole entry, looked up): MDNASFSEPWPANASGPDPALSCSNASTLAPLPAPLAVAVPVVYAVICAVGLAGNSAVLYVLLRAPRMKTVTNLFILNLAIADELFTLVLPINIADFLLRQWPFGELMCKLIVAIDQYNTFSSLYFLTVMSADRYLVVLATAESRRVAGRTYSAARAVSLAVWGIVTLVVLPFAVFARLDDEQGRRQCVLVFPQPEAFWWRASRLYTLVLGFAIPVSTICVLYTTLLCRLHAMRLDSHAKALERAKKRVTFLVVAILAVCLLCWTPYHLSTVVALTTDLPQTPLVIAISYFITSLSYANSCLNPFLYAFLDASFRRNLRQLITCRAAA
CHO parental Ca: signal in parental CHO cells, OX1R antagonist counter-screen; parental CHO-K1, ATP-induced calcium, Fluo-8 fluorescence; inhibition, % at 5.6 µM; hit rate 0.63% among 330,000;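 active = inhibition above that plate's mean sample inhibition plus 3 SD, cut at about 26% in these data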;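 also: 0% = ATP-challenged DMSO wells and 100% = DMSO wells without ATP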
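test system = CHO parental line | reagent = ATP stimulus | measured by = intracellular calcium via Fluo-8 no-wash fluorescent dye | control set = ATP and no-ATP DMSO wells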
GPR7 antag conf: confirmation of human GPR7 antagonists. shares compounds with GPR7 antag. GPR7-expressing cells, calcium fluorescence antagonist mode. inhibition, % at 4.4 µM. hit rate 52% among 2,400. AID 1952; in the data active = inhibition above about 24%;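 also: stimulated with the GPR7 agonist NPW; 0% = agonist plus vehicle and 100% = vehicle alone without agonist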
MCHR1 antagonist: antagonizes human MCHR1, a GPR7 antagonist counter-screen. shares compounds with GPR7 antag. MCHR1-expressing cells, fluorescence antagonist assay. inhibition, % at 4.4 µM. hit rate 62% among 2,400. AID 2148; in the data active = inhibition above about 22%;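 also: 0% = vehicle with agonist and 100% = vehicle without agonist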
* = called active by the depositor; / = no result shown.

SMILES	OX1R antag-1	OX1R antag-2	GalR3 antagonist	GPR7 antag	CHO parental Ca	GPR7 antag conf	MCHR1 antagonist
COC(=O)[C@]12C[C@H](CC(=O)NCCc3ccccc3OC)C(=O)N(Cc3ccc4c(c3)OCO4)C1=C[C@H](COCc1ccccc1)O[C@@H]2C	/	/	-8	/	/	/	/
CCCSc1ccc2nc(NC(=O)OC)[nH]c2c1	-5	12	-1	29*	-5	40*	28*
COc1ccc(CCNC(=O)c2cc(-c3ccncc3)nc3c(Cl)cccc23)cc1OC	-33	39	-2	7	-36	/	/
COc1ccc(CNCCC(c2ccc(F)cc2)c2ccc(OC(C)C)cc2)cc1OC (configuration not stated)	-1	6	-5	32*	5	43*	77*
CC(=O)c1ccc2cc3c(cc2c1)OCO3	/	/	-4	/	/	/	/
Cc1cccc(N2CCN(CC(=O)Nc3nccs3)CC2)c1C	-25	30	-4	36*	-24	34*	36*
C[C@@H]1NC(=O)c2cc([N+](=O)[O-])cc(I)c2NCCCC[C@@H](C(N)=O)NC(=O)[C@H](CCC(=O)O)NC1=O	-11	53	/	-6	2	/	/
CCn1c(SCC(=O)Nc2ccc(C(C)=O)cc2)nc2ccccc21	-32	15	-5	30*	-19	4	20
CCN(CC(=O)Nc1ccc2c(c1)OCCO2)C(=O)c1cccc(OCC(C)C)c1	-20	22	-2	-13	-8	/	/
Fc1ccccc1Cc1noc(CN2CCN(c3ccc(Cl)cn3)CC2)n1	-25	22	-2	21*	5	13	26*
CS(=O)(=O)c1ccc2nc(NC(=O)Nc3ccc(Cl)c(Cl)c3)sc2c1	6	2	2	-7	-4	/	/
Fc1cc(Br)ccc1NC(=S)NCCc1ccccc1	7	-5	-10	38*	0	6	35*
CCCCn1c(=N)n(CC(O)COc2ccc(C)cc2)c2ccccc21 (configuration not stated)	-18	9	-11	36*	-2	28*	39*
Cc1c(NC(=O)Nc2cccs2)cccc1[N+](=O)[O-]	11	13	-5	36*	10	-9	36*
CCc1ccc(CN(Cc2cccnc2)C(=O)/C=C/c2ccc(OC)cc2)cc1	-10	20	-9	39*	-8	32*	49*
C[C@H](CO)N1C[C@H](C)[C@@H](CN(C)C(=O)Nc2ccc3c(c2)OCO3)Oc2ccc(NS(=O)(=O)c3ccccc3)cc2C1=O	0	8	-5	/	-8	/	/
CC(C)CNC(=O)c1ccc(Cl)c(NC(=O)COc2ccccc2)c1	-36	18	/	-7	-21	/	/
O=C(Cc1c(Cl)cccc1Cl)OCC(=O)N1CCN(C(=O)c2ccco2)CC1	-6	17	-5	-9	-5	/	/
O=C(c1ccc2c(c1)OCO2)N(Cc1cccs1)C1(C(=O)NC2CCCCC2)CCCCC1	-32	14	-10	31*	-1	40*	59*
Cc1cccc(NC(=O)CC2C(=O)NCCN2C(=O)Nc2ccc(Cl)cc2)c1 (configuration not stated)	/	/	-8	21*	/	33*	47*
COc1ccccc1CCn1cnc(-c2cccc(Cl)c2)c1CC(C)C	/	/	-7	/	/	/	/
CN1CCC(Oc2ccccc2Sc2ccc(C(F)(F)F)cc2)CC1	-4	9	0	27*	-5	30*	64*
COc1ccc(C(=O)NCCc2ccccc2)cc1[N+](=O)[O-]	-17	19	-8	31*	-8	-6	15
O=C(COc1cccc2c1CCN(Cc1ccc(Br)cc1)C2=O)N1CCOCC1	-33	7	-1	18	-17	/	/
CC1CCCCC1NC(=O)C(Cc1ccccc1)NS(=O)(=O)c1cccs1 (configuration not stated)	-29	25	2	12	-21	/	/
SMILES	OX1R antag-1	OX1R antag-2	GalR3 antagonist	GPR7 antag	CHO parental Ca	GPR7 antag conf	MCHR1 antagonist
CN(CC(=O)Nc1nc2ccccc2s1)S(=O)(=O)c1ccc(Cl)cc1	-4	16	-3	-2	8	/	/
CC(C)(C)NC(=O)C1c2ccccc2OCC(=O)N1CCc1ccccc1 (configuration not stated)	/	/	-5	/	/	/	/
Oc1ccc(CCc2ccccn2)cc1	/	/	0	/	/	/	/
COc1ccc(NC2=C(c3ccc(OC)cc3)C(=O)c3ccccc32)cc1	-16	23	-1	-7	-11	/	/
CCCCn1c(NC(=O)c2ccco2)c(S(=O)(=O)c2ccc(C)cc2)c2nc3ccccc3nc21	/	/	-4	-7	/	/	/
CC1(c2ccc(OC(F)F)cc2)NC(=O)N(CC(=O)Nc2ccc(OC(F)F)cc2)C1=O (configuration not stated)	53*	-5	-5	86*	36*	88*	86*
CCN1/C(=C/C=C/c2oc3ccc4ccccc4c3[n+]2CC)Oc2ccc3ccccc3c21	76*	14	/	45*	64*	55*	58*
COc1ccc(OCC(=O)Nc2ccc3c(c2)C(=O)NC3=O)cc1	16	37	3	29*	4	26*	17
COc1ccc(S(=O)(=O)N2CCCN(CC(=O)Nc3ccc4c(c3)OCO4)CC2)cc1	-27	29	-5	18	-8	/	/
COCCCNCCCOc1ccc(Cl)cc1C(C)(C)C	-16	17	-6	22*	-18	26*	33*
CC(=O)/C(N=Nc1c(C)n(C)n(-c2ccccc2)c1=O)=C(\C)O	-4	35	-6	28*	-8	0	-4
N#C/C(=C\c1ccccc1)C(=O)Nc1cccnc1	-5	1	-7	-5	3	/	/
COc1ccc(NS(=O)(=O)c2ccc(C)c(C(=O)N3CCCCCCC3)c2)cc1	-28	21	-7	/	-16	/	/
CCCCCCC12C(=Cc3cc4c(cc31)OCCO4)c1cc(OC)c(OC)cc1C(CC(=O)O)N2C(=O)OC (configuration not stated)	/	/	3	/	/	/	/
Clc1ccc(-c2c[n+](Cc3ccc(Cl)cc3Cl)c3n2CCCCC3)cc1	-17	6	-1	23*	-10	26*	27*
C=CCN1CC(c2nc3ccccc3n2CCOc2ccccc2)CC1=O (configuration not stated)	-7	27	-6	33*	-12	2	7
C[C@H](CO)N1C[C@H](C)[C@@H](CN(C)S(=O)(=O)c2ccc(F)cc2)Oc2c(NC(=O)c3ccncc3)cccc2C1=O	/	/	1	/	/	/	/
COc1ccc2cc([C@H](C)C(=O)N(C)Cc3ccccc3N3CCCC3)ccc2c1	-6	9	-9	28*	-24	4	50*
CC(C)OC(=O)c1cc2ccccc2[nH]1	-12	18	-9	-14	-7	/	/

Source: PubChem BioAssay
